Experimental data published in ChEMBL document CHEMBL1125542, “Dihydropyrimidine calcium channel blockers. 4. Basic 3-substituted-4-aryl-1,4-dihydropyrimidine-5-carboxylic acid esters. Potent antihypertensive agents” (J Med Chem, 1992).

species on record: Oryctolagus cuniculus; assay: In vitro inhibition of potassium-contracted rabbit aorta strips; type: functional
Method in brief: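 Rabbit thoracic aorta strips contracted with potassium chloride (100 mM) in the presence of calcium. IC50 is the drug concentration giving 50% relaxation, reported with 95% confidence intervals.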

Which IC50 does the source give for `CC1=C(C(=O)OC(C)C)C(c2ccccc2C(F)(F)F)N(C(=O)OC2CCN(Cc3ccccc3)CC2)C(=O)N1` (configuration not stated) here?
Its IC50 is 50 nM.

How did the IC50 turn out when `CC1=NC(=S)N(C(=O)OC2CCN(Cc3ccc(F)cc3)CC2)C(c2ccccc2C(F)(F)F)/C1=C(\O)OC(C)C` (configuration not stated) was run?
The IC50 was 7 nM.

How did the IC50 turn out when `CC1=C(C(=O)OC(C)C)C(c2ccccc2C(F)(F)F)N(CCC2CCN(Cc3ccccc3)CC2)C(S)=N1` (configuration not stated) was run?
Its IC50 is 120 nM.

How did the IC50 turn out when `CCOC(=O)C1=C(COCCN)NC(C)=C(C(=O)OC)C1c1ccccc1Cl` (configuration not stated) [AMLODIPINE] was run?
The IC50 was 3 nM.

For `CCO/C(O)=C1\C(C)=NC(=S)N(C(=O)O[C@H]2CCN(Cc3ccccc3)C2)C1c1ccccc1C(F)(F)F` (some centres not stated), which IC50 is on record?
Its IC50 is 2 nM.

With `CC1=C(C(=O)OC(C)C)C(c2cccc([N+](=O)[O-])c2)N(CCCN(C)Cc2ccccc2)C(S)=N1` (configuration not stated) as the compound, how does the IC50 read?
Its IC50 is 72 nM.

How did the IC50 turn out when `CCOC(=O)C1=C(C)N=C(S)NC1c1cccc([N+](=O)[O-])c1` (configuration not stated) was run?
The IC50 was greater than 1000 nM.

Which IC50 does the source give for `CC1=C(C(=O)OC(C)C)C(c2ccccc2[N+](=O)[O-])N(C(=O)OC2CCN(Cc3ccccc3)CC2)C(=O)N1` (configuration not stated) here?
The IC50 was 8 nM.

Which IC50 does the source give for `CC1=C(C(=O)OC(C)C)C(c2ccccc2C(F)(F)F)N(C(=O)OC2CCN(Cc3ccc(Cl)cc3)CC2)C(=O)N1` (configuration not stated) here?
The IC50 was 55 nM.

Which IC50 does the source give for `CCO/C(O)=C1\C(C)=NC(=S)N(C(=O)OCCN(C)Cc2ccccc2)C1c1ccccc1C(F)(F)F` (configuration not stated) here?
Its IC50 is 23 nM.

How did the IC50 turn out when `CCOC(=O)N1C(=S)N=C(C)/C(=C(/O)OCC)C1c1cccc([N+](=O)[O-])c1` (configuration not stated) was run?
Its IC50 is 17 nM.

How did the IC50 turn out when `CC1=C(C(=O)OC(C)C)C(c2cccc([N+](=O)[O-])c2)N(C(=O)O[C@H](C)CN(C)Cc2ccccc2)C(=O)N1` (some centres not stated) was run?
Its IC50 is 64 nM.

`CCO/C(O)=C1\C(C)=NC(=S)N(C(=O)OC2CCN(Cc3ccccc3)CC2)C1c1ccccc1C(F)(F)F` (configuration not stated) was tested. Which IC50 did it give?
Its IC50 is 9 nM.

Which IC50 does the source give for `CC1=C(C(=O)OCC(C)C)C(c2ccccc2C(F)(F)F)N(C(=O)OC2CCN(Cc3ccccc3)CC2)C(=O)N1` (configuration not stated) here?
Its IC50 is 98 nM.

With `CCO/C(O)=C1\C(C)=NC(=S)N(C(=O)OCCN(C)Cc2ccccc2)C1c1cccc([N+](=O)[O-])c1` (configuration not stated) as the compound, how does the IC50 read?
The IC50 was 29 nM.

For `CCOC(=O)N1C(=S)N=C(C)/C(=C(/O)OCCN(C)Cc2ccccc2)C1c1cccc([N+](=O)[O-])c1` (configuration not stated), which IC50 is on record?
Its IC50 is 34 nM.

How did the IC50 turn out when `CC1=NC(=S)N(C(=O)OC2CCN(Cc3ccccc3)CC2)C(c2ccccc2[N+](=O)[O-])/C1=C(\O)OC(C)C` (configuration not stated) was run?
Its IC50 is 2 nM.

With `CC1=NC(=S)N(C(=O)OC2CCN(Cc3ccc(F)cc3)CC2)[C@@H](c2ccccc2C(F)(F)F)/C1=C(\O)OC(C)C` as the compound, how does the IC50 read?
The IC50 was greater than 1000 nM.

Which IC50 does the source give for `CC1=NC(=S)N(C(=O)OC2CCN(Cc3ccccc3)CC2)C(c2ccccc2Cl)/C1=C(\O)OC(C)C` (configuration not stated) here?
Its IC50 is 5 nM.

How did the IC50 turn out when `CCO/C(O)=C1\C(C)=NC(=S)N(C(=O)OC(C)C)C1c1ccccc1C(F)(F)F` (configuration not stated) was run?
Its IC50 is 50 nM.

Which IC50 does the source give for `CC1=NC(=S)N(C(=O)OC2CCN(Cc3ccc(F)cc3)CC2)[C@H](c2ccccc2C(F)(F)F)/C1=C(\O)OC(C)C` here?
The IC50 was 15 nM.

`CC1=C(C(=O)OC(C)C)C(c2ccccc2C(F)(F)F)N(C(=O)O[C@H]2CCN(Cc3ccccc3)C2)C(=O)N1` (some centres not stated) was tested. Which IC50 did it give?
The IC50 was 790 nM.

How did the IC50 turn out when `CC1=C(C(=O)OC(C)C)C(c2ccccc2C(F)(F)F)N(C(=O)OC2CCCN(Cc3ccccc3)C2)C(=O)N1` (configuration not stated) was run?
The IC50 was 130 nM.

Which IC50 does the source give for `CC1=C(C(=O)OC(C)C)C(c2ccccc2C(F)(F)F)N(C(=O)O[C@@H]2CCN(Cc3ccccc3)C2)C(=O)N1` (some centres not stated) here?
The IC50 was 360 nM.

How did the IC50 turn out when `CC1=C(C(=O)OC(C)C)C(c2cccc([N+](=O)[O-])c2)N(C(=O)O[C@@H](C)CN(C)Cc2ccccc2)C(=O)N1` (some centres not stated) was run?
The IC50 was 57 nM.

For `CC1=NC(=S)N(C(=O)OC2CCN(Cc3ccccc3)CC2)C(c2cccc([N+](=O)[O-])c2)/C1=C(\O)OC(C)C` (configuration not stated), which IC50 is on record?
Its IC50 is 4 nM.

For `CC1=NC(=S)N(C(=O)OC2CCN(Cc3ccccc3)CC2)C(c2ccccc2C(F)(F)F)/C1=C(\O)OC(C)C` (configuration not stated), which IC50 is on record?
The IC50 was 5 nM.

For `CCOC(=O)N1C(=S)N=C(C)/C(=C(/O)OCC)C1c1ccccc1C(F)(F)F` (configuration not stated), which IC50 is on record?
Its IC50 is 41 nM.

`CCCN1C(S)=NC(C)=C(C(=O)OC2CCN(Cc3ccccc3)CC2)C1c1ccccc1C(F)(F)F` (configuration not stated) was tested. Which IC50 did it give?
The IC50 was greater than 1000 nM.

How did the IC50 turn out when `CC1=C(C(=O)OC(C)C)C(c2cccc([N+](=O)[O-])c2)N(C(=O)OC2CCN(Cc3ccccc3)CC2)C(=O)N1` (configuration not stated) was run?
The IC50 was 12 nM.

With `CCOC(=O)N1C(=S)N=C(C)/C(=C(/O)OCCN(C)Cc2ccccc2)C1c1ccccc1C(F)(F)F` (configuration not stated) as the compound, how does the IC50 read?
The IC50 was 22 nM.

species on record: Oryctolagus cuniculus; assay: In vitro evaluation for the inhibition of potassium-contracted rabbit aorta strips by vasorelaxant assay.; type: functional
Method in brief: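 Rabbit thoracic aorta strips contracted with potassium chloride (100 mM) in the presence of calcium. IC50 taken as the drug concentration giving 50% relaxation of the contraction, reported with 95% confidence intervals.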

How did the IC50 turn out when `COC(=O)C1=C(C)NC(C)=C(C(=O)OC)C1c1ccccc1[N+](=O)[O-]` [NIFEDIPINE] was run?
The IC50 was 2 nM.
